Scp-1 inhibitor = Scp-1 phosphatase inhibitors, primary screen, biochemical, colorimetric, uHTS; Carboxy-terminal domain RNA polymerase II polypeptide A small phosphatase 1 (Homo …; Recombinant Scp1, phosphopeptide, malachite green phosphate absorbance; inhibition, % at 20 µM; 340,000 tested, 0.88% active;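 active = inhibition above about 50% at 20 µM, limit read from the data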
Target sequence (Q9GZU7 76-261 limits assumed): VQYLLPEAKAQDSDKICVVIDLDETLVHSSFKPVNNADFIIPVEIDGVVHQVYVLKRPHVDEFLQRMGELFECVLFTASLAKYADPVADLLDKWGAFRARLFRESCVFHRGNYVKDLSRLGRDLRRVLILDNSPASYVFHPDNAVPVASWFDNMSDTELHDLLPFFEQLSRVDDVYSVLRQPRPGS
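Times: enzyme reaction 45 min at room temperature, colour 5 min, stabilisation 30 min. Material: SCP-1 catalytic fragment, aa 76-261. Medium: Acidic Tris acetate buffer with magnesium and detergent. Signal: colorimetric free-phosphate detection, absorbance 630 nm. Read-out basis: % inhibition of SCP-1 phosphate liberation. Reagent: Phosphorylated 17-residue peptide substrate.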
DNMT1 inh = human DNMT1 methyltransferase inhibitors, primary screen, biochemical, molecular beacon, fluorescence, HinP1I cleavage, uHTS; inhibition (reported as % activation of signal), % at 10 µM; DNA (cytosine-5)-methyltransferase 1 (Homo sapiens), P26358; 360,000 tested, 0.83% active; AID 588458, 2011; in the data active = inhibition above about 50%
SUMO1-SIM PPI = modulators of SUMO1 protein-protein interactions, primary screen, biochemical, uHTS. Small ubiquitin-related modifier 1 (Homo sapiens), P63165. SUMO1 binding to a labelled peptide, TR-FRET, 1 h. inhibition, % at 20 µM. 360,000 tested, 0.33% active; in the data active = inhibition above about 37%
Target sequence (P63165 whole entry, looked up): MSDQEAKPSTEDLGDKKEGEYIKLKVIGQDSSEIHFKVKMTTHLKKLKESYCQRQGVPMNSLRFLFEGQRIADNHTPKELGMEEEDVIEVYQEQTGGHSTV
GRK2 aptamer HTS = compounds blocking aptamer binding on GRK2 – biochemical, human GRK2, bead flow cytometry, HTS, primary screen | inhibition of aptamer binding, % at 10 µM | FAM-aptamer displacement from GRK2 | 330,000 tested, 0.59% active;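 active = inhibition of aptamer binding above 40%, roughly 3 SD of noise, on plates passing a quality check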;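 also: median bead fluorescence of bound FAM aptamer so fluorescent compounds give negative values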
LMPTP block = LMPTP phosphatase inhibitors, primary screen, biochemical, fluorescence intensity, uHTS | inhibition, % at 20 µM | 360,000 tested, 0.22% active | Low molecular weight phosphotyrosine protein phosphatase (Homo sapiens), P24666 | recombinant LMPTP-A, OMFP fluorogenic substrate;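 active = compounds that cut the enzyme signal by at least half of the control window in the single-dose screen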
Target sequence (P24666 whole entry, looked up): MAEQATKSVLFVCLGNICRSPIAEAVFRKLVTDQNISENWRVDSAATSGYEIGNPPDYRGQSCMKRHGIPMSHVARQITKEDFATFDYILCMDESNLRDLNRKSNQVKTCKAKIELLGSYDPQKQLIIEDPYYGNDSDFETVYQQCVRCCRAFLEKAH
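Buffer or medium: Bis-Tris pH 6.0, DTT, detergent; Assay system: LMPTP-A enzyme; Quantity: 0.625 nM enzyme; Detection: endpoint fluorescence intensity; Times: 50 min dark incubation at room temperature; Controls: substrate-only low control, DMSO enzyme-plus-substrate high control; Doses: single 20 µM dose; Read-out: percent inhibition versus substrate-only and uninhibited controls; Reagent: 400 µM OMFP.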
STEP inh = STEP phosphatase inhibitors, primary screen, biochemical, fluorescence intensity, uHTS; Tyrosine-protein phosphatase non-receptor type 5 (Homo sapiens), P54829; 360,000 tested, 0.25% active; inhibition, % at 20 µM; recombinant STEP, OMFP fluorogenic substrate;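 active = inhibition at 20 µM, scaled per plate between control wells, above about 37%, limit read from the data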
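Material: STEP (striatal-enriched tyrosine phosphatase) enzyme, cell-free; Compound dosing: 20 µM single dose in 1% DMSO; Technique: fluorescence read at 480 nm ex / 540 nm em; Times: reaction 20 min, ambient temperature; Medium: 50 mM Bis-Tris pH 6.0 with 2.5 mM DTT and 0.005% Tween 20; Also added: OMFP at 25 µM.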
GRK2 CP1 = GRK2 aptamer-displacing inhibitors, retest, confirmation, biochemical, cherry pick 1, bead flow cytometry | 2,000 tested, 4% active | aptamer displacement, % at 10 µM | AID 504451, 2011 | bead-bound GRK2, FAM-aptamer displacement | shares compounds with GRK2 aptamer HTS;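 active = aptamer displacement above 40%, near three times the noise of non-fluorescent compounds, on plates passing quality checks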;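 also: negative values mostly reflect intrinsic compound fluorescence rather than true enhancement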
FAM quench CP1 = aptamer fluorescence quenching in GRK2 counter-screen. shares compounds with GRK2 aptamer HTS. Carboxyfluorescein RNA aptamer on beads, flow cytometry quenching; stronger effect = lower value. fluorescence response (% of DMSO), % at 10 µM. 2,000 tested, under 10 active. AID 504580;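 active = compounds that quench the bead-bound fluorescent RNA probe, cutting fluorescence to under half of the solvent control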;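 also: counterscreen run without GRK2 so only probe quenching by compound is measured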
GRK2 confirm 2 = GRK2 aptamer-displacing inhibitors, hit retest, confirmation, biochemical, cherry pick 2, bead flow cytometry; shares compounds with GRK2 aptamer HTS; bead-bound GRK2, FAM-aptamer displacement; inhibition of aptamer binding, % at 10 µM; 360 tested, under 10 active; AID 504782, 2011;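 active = inhibition of aptamer binding above 40%, about triple the noise seen with nonglowing compounds, on plates passing quality control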;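 also: negative values mostly come from compounds that fluoresce themselves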
FAM quench CP2 = quenches fluorescent RNA aptamer, GRK2 hit artifact; shares compounds with GRK2 aptamer HTS; carboxyfluorescein RNA aptamer beads, flow cytometry quenching; stronger effect = lower value; fluorescence response vs DMSO, % at 10 µM; 360 tested, under 10 active;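 active = response vs DMSO under 50%, meaning signal dropped by over half, treated as fluorescence quencher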;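 also: labelled aptamer on streptavidin beads without GRK2 as a quench counter-screen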
Numbers stand for hits; – = inactive; · = no result shown. Only some compounds are listed: those with a hit (about 2.2% of all), similar ones and a draw of the others.

SMILES	Scp-1 inhibitor	DNMT1 inh	SUMO1-SIM PPI	GRK2 aptamer HTS	LMPTP block	STEP inh	GRK2 CP1	FAM quench CP1	others
O=C(c1ccccc1)c1ccc2ccccc2c1	–	–	–	·	–	–	·	·
CCN(CC)CCCNC(=S)N(Cc1cccnc1)Cc1cc2cc(C)cc(C)c2[nH]c1=O	–	–	–	–	–	–	–	–
CCOC(=O)CNC(=O)c1sc(NC(=O)c2ccccc2F)nc1C	–	–	–	59	–	–	–	–
Cc1nn(-c2ccc(Cl)cc2)c(=O)c2ccccc12	–	–	–	96	–	–	–	–
CCC(C)c1ccc(NC(=O)N2CCN(C(=O)C3CCCO3)CC2)cc1 (stereo unspecified)	–	–	–	–	–	–	·	·
COc1cccc(NC(=O)CSc2nnc(-c3cc(C)n(-c4ccccc4)c3C)o2)c1	–	–	–	98.0	–	–	–	–
Cc1cccc(N2CCN(C(=O)C3CCCCC3)CC2)c1C	–	–	–	–	–	–	·	·
Cc1ccc(NC(=O)CN(C)CC(=O)Nc2ccc(N3CCOCC3)cc2)c(C)c1	–	–	–	–	–	–	–	–
O=C(OC1CC2CC1[C@H]1CCCCN1C2=O)N1CCC(c2ccccc2)CC1 (stereo partly specified)	·	·	–	·	–	·	·	·
C=CCn1c[n+](CC(=O)c2ccc(Br)s2)c2ccccc21	–	–	–	57	–	–	–	–
CCCCNC(=O)C(NC(=O)c1cccc2ccccc12)C(=O)c1ccccc1 (stereo unspecified)	·	–	–	·	–	–	·	·
COc1ccc(N2CCN(Cc3cc(=O)oc4ccc(C)cc34)CC2)cc1	–	–	–	–	–	–	·	·
Cn1cc(CCC(=O)N2CCCC(CCC(=O)NCc3ccccc3F)C2)cn1 (stereo unspecified)	–	–	–	–	–	–	·	·
CN1OC[C@@H]2CN(C(=S)NCCc3ccccc3)[C@H](c3ccc(-n4ccnc4)cc3)C[C@@H]21	·	–	–	·	–	–	·	·
Cc1ccc(S(=O)(=O)N(C)CC(=O)O/N=C(\N)c2ccccn2)cc1	–	–	–	100.0	–	–	–	–
O=C(NCc1ccccc1F)C1CCCN(S(=O)(=O)c2ccc(-n3cnnn3)cc2)C1 (stereo unspecified)	–	–	–	–	–	–	–	–
CC1(C)CC(N2CCCC2)=CC(=[N+]2CCCCC2)C1	–	–	–	–	–	–	·	·
CCOC(=O)C1=C(C(F)(F)F)Nc2ncnn2C1c1cccc(OC)c1OC (stereo unspecified)	–	–	–	81	–	–	·	·	GRK2 confirm 2=–;FAM quench CP2=–
Cc1ccc(CNC(=O)C2CCCN(S(=O)(=O)c3ccc(-n4cnnn4)cc3)C2)cc1 (stereo unspecified)	–	–	–	–	–	–	–	–
COCC(=O)N(C)C[C@H]1N[C@@](Cc2ccccc2)(C(=O)OC)[C@H]2C(=O)N(C)C(=O)[C@@H]12	–	–	–	–	–	–	·	·
CCn1cc(C(=O)NC(C)C)c(=O)c2cc(F)c(N3CCN(C(=O)c4ccco4)CC3)cc21	–	–	–	88.0	–	–	–	–
Cc1cc(Cl)ccc1N(CC(=O)NCc1ccc2c(c1)OCO2)S(C)(=O)=O	–	–	–	100	–	–	–	–
CCOC(=O)c1[nH]c(C)c(C(=O)OCC(=O)N(Cc2ccccc2)C(C)C)c1C	–	–	–	–	–	–	·	·
CC(=O)C[C@H]1c2cc(C(F)(F)F)ccc2S(=O)(=O)N1C1CCCC1	–	–	–	46	–	–	–	–
COc1ccccc1OCC(=O)N/N=C(\C)c1ccc2ccccc2c1	·	–	–	·	–	–	·	·
SMILES	Scp-1 inhibitor	DNMT1 inh	SUMO1-SIM PPI	GRK2 aptamer HTS	LMPTP block	STEP inh	GRK2 CP1	FAM quench CP1	others
COc1ccc(CN(C)C[C@@H]2OCc3cnnn3CCCC(=O)N([C@@H](C)CO)C[C@H]2C)cc1	·	–	–	·	–	–	·	·
Cc1noc(C)c1S(=O)(=O)NC(=O)C1(C)CCN1C(=O)CC(c1ccccc1)c1ccccc1 (stereo unspecified)	·	–	–	·	–	–	·	·
CCCCCCCCN1C(=O)[C@H](CC(=O)NCCCOCCCC)C[C@@]2(C(=O)OCC)CCCC=C12	·	·	–	·	–	·	·	·
O=C(Nc1ncc2c(n1)CC(c1ccco1)CC2=O)c1ccccc1 (stereo unspecified)	–	–	–	–	–	–	·	·
Clc1ccc2c(N/N=C/c3ccccc3Br)ccnc2c1	–	–	–	–	–	–	·	·
CCOc1ccccc1C(=O)N[C@H](C(=O)Nc1nc2c(s1)CCCC2)C(C)C	–	–	–	43.0	–	–	–	–
O=C(NCc1ccco1)C1CCCN1C(=O)NCc1ccccc1 (stereo unspecified)	–	–	–	–	–	–	–	–
O=C(Nc1ccccc1C(=O)Nc1ccc(Br)cn1)c1ccccc1Cl	–	–	–	44.0	–	–	·	·	GRK2 confirm 2=–;FAM quench CP2=–
COc1cc(NC(=O)c2ccc(-c3cccnc3)c3ccoc23)cc(OC)c1OC	·	–	–	·	–	–	·	·
Cc1cc(C(=O)N2CCC2(C)C(=O)NCC(C)(C)C)nn1C (stereo unspecified)	·	–	–	·	–	–	·	·
COc1ccccc1NC(=S)N(CCCN1CCOCC1)Cc1cn(C)c2ccccc12	–	–	–	–	–	–	·	·
CN(C)CCNc1ccc(-c2nn(C)c(=O)c3ccccc23)cc1[N+](=O)[O-]	–	–	–	–	–	–	·	·
CCN(c1ccc(OC)cc1)S(=O)(=O)N1CCCC(C(=O)NCc2ccc(OC(C)C)cc2)C1 (stereo unspecified)	·	–	–	·	–	–	·	·

Screens as filed in PubChem.
